Reference: ChEMBL document CHEMBL2150901, “Synthesis and biological activity of tricyclic cycloalkylimidazo-, pyrimido- and diazepinopurinediones” (Eur J Med Chem, 2011)
The source made the active and inactive calls. No cut-off for these calls is given here.

Key:
[1] = system: Rattus norvegicus; assay: Anticonvulsant activity in Sprague-Dawley albino rat assessed as protection against maximal electroshock-induced seizures at 30 mg/kg, po after 4 hrs; type: functional, organism-based; parameters: dose 30 mg/kg
How it was run: (§1)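 Male Sprague-Dawley albino rats (100–150 g), groups of 4. Oral suspension in 0.5% methylcellulose/water. Protection assessed by maximal electroshock or subcutaneous pentylenetetrazole; motor impairment by rotorod. Time points 0.25–4 h. Value is protected (or toxic)/tested animals.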

[2] = target: T1, Adenosine receptor A1 (Rattus norvegicus, UniProt P25099); assay: Displacement of [3H]CCPA from adenosine A1 receptor in rat brain cortical membrane; type: cell membranes
T1 sequence (P25099 whole entry): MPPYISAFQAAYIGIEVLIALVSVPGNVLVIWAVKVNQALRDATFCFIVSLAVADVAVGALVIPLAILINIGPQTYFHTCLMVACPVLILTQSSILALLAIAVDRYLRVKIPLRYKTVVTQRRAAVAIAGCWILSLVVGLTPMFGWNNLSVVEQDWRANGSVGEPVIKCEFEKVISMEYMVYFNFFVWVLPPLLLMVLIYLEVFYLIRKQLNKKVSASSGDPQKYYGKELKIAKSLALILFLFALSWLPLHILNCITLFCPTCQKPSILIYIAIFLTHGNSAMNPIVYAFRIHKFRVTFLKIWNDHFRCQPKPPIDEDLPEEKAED

[3] = system: Rattus norvegicus; assay: Toxicity in Sprague-Dawley albino rat assessed as mortality following continuous seizures at 50 mg/kg, po after 0.5 hrs; type: organism-based; parameters: dose 50 mg/kg, route oral; details: in vivo
How it was run: (§2)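 Male Sprague-Dawley albino rats (100–150 g), in groups of 4, were given an oral suspension in 0.5% methylcellulose/water. The event recorded was death following continuous seizures, given as animals affected per animals tested.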

[4] = species: Rattus norvegicus; assay: Selectivity ratio of Ki for adenosine A1 receptor in rat brain cortical membrane to Ki for adenosine A2A receptor in rat brain striatal membrane; type: cell membranes
How it was run: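 Ki ratios from radioligand competition binding. Rat A1 used brain cortical membranes and rat A2A used brain striatal membranes. Human A1 and A2A used membranes of CHO cells expressing the receptors. A1 radioligand [³H]CCPA; A2A radioligand [³H]MSX-2. Potent compounds were tested at 6–7 concentrations spanning 3 orders of magnitude.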

[5] = system: Mus musculus; assay: Anticonvulsant activity in F1 albino mouse assessed as protection against subcutaneous pentylenetetrazole-induced seizures at 300 mg/kg, ip after 0.5 hrs; type: functional, organism-based; parameters: dose 300 mg/kg
How it was run: (§3)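 Male albino F-1 mice (18–25 g), groups of 1–5 (rotorod 2–8). Compound given ip as a suspension in 0.5% methylcellulose at 30, 100 and 300 mg/kg. Seizures by maximal electroshock or subcutaneous pentylenetetrazole; neurotoxicity by rotorod. Read at 0.5 and 4 h, with some at 0.25, 1 and 2 h. Value is the minimum active dose, with protected (or toxic)/tested animals.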

[6] = system: Mus musculus; assay: Neurotoxicity in F1 albino mouse assessed as minimal motor impairment at 300 mg/kg, ip after 0.25 hrs by rotorod test; type: toxicity, organism-based; parameters: dose 300 mg/kg, route intraperitoneal; details: in vivo; how it was run: as §3
[7] = system: Rattus norvegicus; assay: Anticonvulsant activity in Sprague-Dawley albino rat assessed as protection against subcutaneous pentylenetetrazole-induced seizures at 50 mg/kg, po after 2 hrs; type: functional, organism-based; parameters: dose 50 mg/kg; how it was run: as §1
[8] = system: Mus musculus; assay: Neurotoxicity in F1 albino mouse assessed as minimal motor impairment at 300 mg/kg, ip after 1 hr by rotorod test; type: toxicity, organism-based; parameters: dose 300 mg/kg, route intraperitoneal; details: in vivo; how it was run: as §3
[9] = system: Rattus norvegicus; assay: Anticonvulsant activity in Sprague-Dawley albino rat assessed as protection against maximal electroshock-induced seizures at 30 mg/kg, po after 0.5 hrs; type: functional, organism-based; parameters: dose 30 mg/kg; how it was run: as §1
[10] = system: Rattus norvegicus; assay: Toxicity in Sprague-Dawley albino rat assessed as mortality following continuous seizures at 50 mg/kg, po after 1 hr; type: organism-based; parameters: dose 50 mg/kg, route oral; details: in vivo; how it was run: as §2
[11] = system: Mus musculus; assay: Anticonvulsant activity in F1 albino mouse assessed as protection against subcutaneous pentylenetetrazole-induced seizures at 100 mg/kg, ip after 0.25 hrs; type: functional, organism-based; parameters: dose 100 mg/kg; how it was run: as §3
[12] = system: Mus musculus; assay: Neurotoxicity in F1 albino mouse assessed as minimal motor impairment at 300 mg/kg, ip after 0.5 hrs by rotorod test; type: toxicity, organism-based; parameters: dose 300 mg/kg, route intraperitoneal; details: in vivo; how it was run: as §3
[13] = system: Rattus norvegicus; assay: Neurotoxicity in Sprague-Dawley albino rat assessed as minimal motor impairment at 30 mg/kg, po after 0.25 hrs by rotorod test; type: toxicity, organism-based; parameters: dose 30 mg/kg, route oral; details: in vivo; how it was run: as §1
[14] = system: Rattus norvegicus; assay: Neurotoxicity in Sprague-Dawley albino rat assessed as minimal motor impairment at 30 mg/kg, po after 4 hrs by rotorod test; type: toxicity, organism-based; parameters: dose 30 mg/kg, route oral; details: in vivo
How it was run: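 Male Sprague-Dawley albino rats (100–150 g), groups of 4, dosed orally with a suspension in 0.5% methylcellulose/water. Neurotoxicity was scored as minimal motor impairment on the rotorod at 0.25, 0.5, 1 and 4 h. Results are reported as animals showing toxicity per animals tested.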

[15] = system: Mus musculus; assay: Anticonvulsant activity in F1 albino mouse assessed as protection against maximal electroshock-induced seizures at 300 mg/kg, ip after 0.25 hrs; type: functional, organism-based; parameters: dose 300 mg/kg; how it was run: as §3
[16] = target: Adenosine receptor A2a (Rattus norvegicus, UniProt P30543); assay: Displacement of [3H]MSX-2 from adenosine A2A receptor in rat brain striatal membrane; type: cell membranes
[17] = system: Mus musculus; assay: Anticonvulsant activity in F1 albino mouse assessed as protection against maximal electroshock-induced seizures at 300 mg/kg, ip after 4 hrs; type: functional, organism-based; parameters: dose 300 mg/kg; how it was run: as §3
[18] = system: Mus musculus; assay: Anticonvulsant activity in F1 albino mouse assessed as protection against subcutaneous pentylenetetrazole-induced seizures at 100 mg/kg, ip after 1 hr; type: functional, organism-based; parameters: dose 100 mg/kg; how it was run: as §3
[19] = system: Rattus norvegicus; assay: Toxicity in Sprague-Dawley albino rat assessed as mortality following continuous seizures at 50 mg/kg, po after 4 hrs; type: organism-based; parameters: dose 50 mg/kg, route oral; details: in vivo; how it was run: as §2
[20] = system: Mus musculus; assay: Anticonvulsant activity in F1 albino mouse assessed as protection against maximal electroshock-induced seizures at 300 mg/kg, ip after 0.5 hrs; type: functional, organism-based; parameters: dose 300 mg/kg; how it was run: as §3
[21] = system: Rattus norvegicus; assay: Anticonvulsant activity in Sprague-Dawley albino rat assessed as protection against subcutaneous pentylenetetrazole-induced seizures at 50 mg/kg, po after 0.25 hrs; type: functional, organism-based; parameters: dose 50 mg/kg; how it was run: as §1
[22] = system: Mus musculus; assay: Anticonvulsant activity in F1 albino mouse assessed as protection against subcutaneous pentylenetetrazole-induced seizures at 300 mg/kg, ip after 4 hrs; type: functional, organism-based; parameters: dose 300 mg/kg; how it was run: as §3
[23] = system: Rattus norvegicus; assay: Anticonvulsant activity in Sprague-Dawley albino rat assessed as protection against maximal electroshock-induced seizures at 30 mg/kg, po after 1 hr; type: functional, organism-based; parameters: dose 30 mg/kg; how it was run: as §1
[24] = system: Rattus norvegicus; assay: Anticonvulsant activity in Sprague-Dawley albino rat assessed as protection against maximal electroshock-induced seizures at 30 mg/kg, po after 2 hrs; type: functional, organism-based; parameters: dose 30 mg/kg; how it was run: as §1
[25] = system: Rattus norvegicus; assay: Neurotoxicity in Sprague-Dawley albino rat assessed as minimal motor impairment at 30 mg/kg, po after 1 hr by rotorod test; type: toxicity, organism-based; parameters: dose 30 mg/kg, route oral; details: in vivo; how it was run: as §1
[26] = system: Rattus norvegicus; assay: Toxicity in Sprague-Dawley albino rat assessed as mortality following continuous seizures at 50 mg/kg, po after 0.25 hrs; type: organism-based; parameters: dose 50 mg/kg, route oral; details: in vivo; how it was run: as §2
[27] = system: Mus musculus; assay: Anticonvulsant activity in F1 albino mouse assessed as protection against maximal electroshock-induced seizures at 300 mg/kg, ip after 1 hr; type: functional, organism-based; parameters: dose 300 mg/kg; how it was run: as §3
[28] = system: Rattus norvegicus; assay: Neurotoxicity in Sprague-Dawley albino rat assessed as minimal motor impairment at 30 mg/kg, po after 0.5 hrs by rotorod test; type: toxicity, organism-based; parameters: dose 30 mg/kg, route oral; details: in vivo; how it was run: as §1
[29] = system: Mus musculus; assay: Neurotoxicity in F1 albino mouse assessed as minimal motor impairment at 300 mg/kg, ip after 4 hrs by rotorod test; type: toxicity, organism-based; parameters: dose 300 mg/kg, route intraperitoneal; details: in vivo; how it was run: as §3
[30] = system: Rattus norvegicus; assay: Anticonvulsant activity in Sprague-Dawley albino rat assessed as protection against subcutaneous pentylenetetrazole-induced seizures at 50 mg/kg, po after 0.5 hrs; type: functional, organism-based; parameters: dose 50 mg/kg; how it was run: as §1
[31] = system: Rattus norvegicus; assay: Anticonvulsant activity in Sprague-Dawley albino rat assessed as protection against subcutaneous pentylenetetrazole-induced seizures at 50 mg/kg, po after 1 hr; type: functional, organism-based; parameters: dose 50 mg/kg; how it was run: as §1
[32] = system: Rattus norvegicus; assay: Anticonvulsant activity in Sprague-Dawley albino rat assessed as protection against subcutaneous pentylenetetrazole-induced seizures at 50 mg/kg, po after 4 hrs; type: functional, organism-based; parameters: dose 50 mg/kg; how it was run: as §1
[33] = system: Rattus norvegicus; assay: Anticonvulsant activity in po dosed Sprague-Dawley albino rat assessed as protection against subcutaneous pentylenetetrazole-induced seizures after 0.25 hrs; type: functional
[34] = system: Mus musculus; assay: Anticonvulsant activity in F1 albino mouse assessed as protection against subcutaneous pentylenetetrazole-induced seizures at 300 mg/kg, ip after 0.25 hrs; type: functional, organism-based; parameters: dose 300 mg/kg; how it was run: as §3
[35] = system: Rattus norvegicus; assay: Toxicity in Sprague-Dawley albino rat assessed as mortality following continuous seizures at >100 mg/kg, po; type: organism-based; details: in vivo
[36] = system: Rattus norvegicus; assay: Anticonvulsant activity in po dosed Sprague-Dawley albino rat assessed as protection against subcutaneous pentylenetetrazole-induced seizures; type: functional
[37] = system: Rattus norvegicus; assay: Anticonvulsant activity in po dosed Sprague-Dawley albino rat assessed as protection against maximal electroshock-induced seizures; type: functional
[38] = system: Mus musculus; assay: Anticonvulsant activity in F1 albino mouse assessed as protection against subcutaneous pentylenetetrazole-induced seizures at 300 mg/kg, ip after 1 hr; type: functional, organism-based; parameters: dose 300 mg/kg; how it was run: as §3
[39] = system: Mus musculus; assay: Anticonvulsant activity in F1 albino mouse assessed as protection against subcutaneous pentylenetetrazole-induced seizures at 100 mg/kg, ip after 0.5 hrs; type: functional, organism-based; parameters: dose 100 mg/kg; how it was run: as §3

Sequence of Adenosine receptor A2a (P30543 whole entry): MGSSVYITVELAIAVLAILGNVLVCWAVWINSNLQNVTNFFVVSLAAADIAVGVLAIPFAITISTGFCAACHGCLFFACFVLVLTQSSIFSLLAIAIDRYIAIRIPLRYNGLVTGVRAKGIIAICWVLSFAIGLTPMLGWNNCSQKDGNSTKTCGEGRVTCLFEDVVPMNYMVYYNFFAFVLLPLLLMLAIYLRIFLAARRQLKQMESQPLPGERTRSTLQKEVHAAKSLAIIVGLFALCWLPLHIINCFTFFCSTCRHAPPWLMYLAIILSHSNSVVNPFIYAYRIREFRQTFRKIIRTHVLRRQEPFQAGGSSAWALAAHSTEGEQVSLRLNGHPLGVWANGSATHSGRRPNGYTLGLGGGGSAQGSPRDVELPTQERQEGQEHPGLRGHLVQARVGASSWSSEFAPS

CC1CCC(N2CCCCn3c2nc2c3c(=O)n(C)c(=O)n2C)CC1 (mixture of isomers)
Activity [1]: inactive | Ki [2]: 3440 nM | Activity [3]: Toxic | Ratio Ki [4]: 4 | Activity [5]: Active | Activity [6]: Non-toxic | Activity [7]: inactive | Activity [8]: Non-toxic | Activity [9]: inactive | Activity [10]: Toxic | Activity [11]: Active | Activity [12]: Non-toxic | Activity [13]: Non-toxic | Activity [14]: Non-toxic | Activity [15]: inactive | Ki [16]: 830 nM | Activity [17]: inactive | Activity [18]: Active | Activity [19]: Toxic | Activity [20]: inactive | Activity [21]: inactive | Activity [22]: inactive | Activity [23]: inactive | Activity [24]: inactive | Activity [25]: Non-toxic | Activity [26]: Toxic | Activity [27]: inactive | Activity [28]: Non-toxic | Activity [29]: Non-toxic

Cn1c(=O)c2c(nc3n2CCCN3CC2CCCCC2)n(C)c1=O
Activity [1]: inactive | Ki [2]: 2490 nM | Ratio Ki [4]: 4 | Activity [5]: Active | Activity [30]: Active | Activity [6]: Non-toxic | Activity [31]: Active | Activity [7]: inactive | Activity [32]: Active | Activity [8]: Non-toxic | Activity [9]: inactive | Activity [11]: Active | Activity [12]: Non-toxic | Activity [13]: Non-toxic | Activity [14]: Non-toxic | Activity [15]: inactive | Ki [16]: 610 nM | Activity [17]: inactive | Activity [18]: inactive | Activity [20]: inactive | Activity [21]: Active | Activity [22]: inactive | Activity [23]: inactive | Activity [24]: inactive | Activity [25]: Non-toxic | ED50 [33]: > 200 mg/kg | Activity [27]: inactive | Activity [28]: Non-toxic | Activity [29]: Non-toxic

Cn1c(=O)c2c(nc3n2CCCCN3CC2CCCCC2)n(C)c1=O
Activity [1]: inactive | Activity [34]: inactive | Ki [2]: 5180 nM | Ratio Ki [4]: 1 | Activity [35]: Toxic | Activity [30]: Active | Activity [6]: Non-toxic | Activity [31]: inactive | ED50 [36]: > 100 mg/kg | Activity [32]: inactive | Activity [8]: Non-toxic | ED50 [37]: > 250 mg/kg | Activity [9]: inactive | Activity [38]: inactive | Activity [12]: Non-toxic | Activity [13]: Non-toxic | Activity [14]: Non-toxic | Activity [15]: inactive | Ki [16]: 3500 nM | Activity [17]: inactive | Activity [20]: Active | Activity [39]: Active | Activity [21]: inactive | Activity [22]: inactive | Activity [23]: inactive | Activity [24]: inactive | Activity [25]: Non-toxic | Activity [27]: inactive | Activity [28]: Non-toxic | Activity [29]: Non-toxic
